Experimental data as given in ChEMBL document CHEMBL1131190, “Synthesis of 7-benzylamino-6-chloro-2-piperazino-4-pyrrolidinopteridine and novel derivatives free of positional isomers. Potent inhibitors of cAMP-specific phosphodiesterase and of malignant tumor cell growth” (J Med Chem, 1998).

What was measured:
[1] = Growth inhibition of LXFL529L cells by sulforhodamine B assay, incubation time 3 days and IC50 was calculated survival of treated cells over control cells X 100[T/C%]; type: functional; settings: Homo sapiens, LXFL 529L, 72 h
How it was run: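 LXFL529L cells grown in RPMI 1640 with extra glutamine (300 mg/L), 1% penicillin/streptomycin and 10% newborn calf serum at 37 °C, 5% CO₂, mycoplasma-free. Seeded, grown 24 h, then exposed continuously to drug for 3 d. Sulforhodamine B read-out expressed as % T/C of controls. IC50 from mean ± SEM of two separate assays, each in quadruplicate.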

[2] = target: Phosphodiesterase 4 (Homo sapiens, UniProt P27815+Q08499+Q07343+Q08493); assay: Inhibition of cAMP hydrolysis by inhibiting phosphodiesterases (PDE4), isolated from tumor tissue of human large cell lung tumor xenograft LXFL-529, grown in nude mice.; type: protein assay

`c1ccc(CNc2cnc3c(N4CCCC4)nc(N4CCNCC4)nc3n2)cc1` gave an IC50 [1] of 7.3 µM and an IC50 [2] of 0.36 µM.
In the case of `Clc1nc2c(N3CCCC3)nc(N3CCNCC3)nc2nc1NCc1ccccc1`, the IC50 [1] is reported as 2.3 µM and the IC50 [2] is reported as 0.016 µM.
In the case of `CN(C)c1nc2nc(N3CCNCC3)nc(N(C)C)c2nc1Cl`, the IC50 [1] is reported as > 20 µM and the IC50 [2] is reported as 1.2 µM.
In the case of `CN(C)c1nc2nc(N3CCNCC3)nc(N3CCCC3)c2nc1Cl`, the IC50 [1] is reported as 5.8 µM and the IC50 [2] is reported as 0.046 µM.
In the case of `CN(C)c1nc(N2CCNCC2)nc2nc(NCc3ccccc3)c(Cl)nc12`, the IC50 [1] is reported as 5.9 µM and the IC50 [2] is reported as 0.3 µM.
With `OCCNc1nc(N2CCCC2)c2nc(Cl)c(NCc3ccccc3)nc2n1` the IC50 [1] was 15.2 µM and the IC50 [2] was 2.8 µM.
In the case of `CN(C)c1nc2c(N3CCCC3)nc(Cl)nc2nc1NCc1ccccc1`, the IC50 [1] is reported as > 20 µM and the IC50 [2] is reported as 0.65 µM.
For `CN(C)c1nc(N2CCCC2)c2nc(Cl)c(NCc3ccccc3)nc2n1`, the IC50 [1] was 11.8 µM and the IC50 [2] was 1.8 µM.
`NCCNc1nc(N2CCCC2)c2nc(Cl)c(NCc3ccccc3)nc2n1` showed an IC50 [1] of 3.2 µM and an IC50 [2] of 3.7 µM.
`O=C1CN(c2nc(N3CCCC3)c3nc(Cl)c(NCc4ccccc4)nc3n2)CCN1` showed an IC50 [1] of 9.5 µM and an IC50 [2] of 4.2 µM.
`Clc1nc2c(N3CCCC3)nc(N3CCNCC3)nc2nc1N1CCCC1` gave an IC50 [1] of 3.1 µM and an IC50 [2] of 0.059 µM.
`CN1CCN(c2nc(N3CCCC3)c3nc(Cl)c(NCc4ccccc4)nc3n2)CC1` gave an IC50 [1] of 6.5 µM and an IC50 [2] of 3.1 µM.
For `Clc1nc2c(NCc3ccccc3)nc(N3CCNCC3)nc2nc1N1CCCC1`, the IC50 [1] was 4 µM and the IC50 [2] was 0.083 µM.
In the case of `Clc1nc2c(N3CCCC3)nc(N3CCOCC3)nc2nc1NCc1ccccc1`, the IC50 [1] is reported as > 20 µM and the IC50 [2] is reported as 2.5 µM.
For `CC(=O)N1CCN(c2nc(N3CCCC3)c3nc(Cl)c(NCc4ccccc4)nc3n2)CC1`, the IC50 [1] was 13 µM and the IC50 [2] was 5.9 µM.
